Experimental data of several laboratories.
Lines come from different studies, so protocols differ.
Method: competition with immobilised ligand
RPS6KA4 C-terminal kinase domain: Ribosomal protein S6 kinase alpha-4, C-terminal kinase domain (RPS6KA4, Homo sapiens, UniProt O75676)
RPS6KA4 N-terminal kinase domain: Ribosomal protein S6 kinase alpha-4, N-terminal kinase domain (RPS6KA4, Homo sapiens, UniProt O75676)

C[C@@H](c1ccc(-n2cnc3c(N)ncnc32)cc1)N1CCc2nn(C)c(Cc3ccccc3)c2C1=O  remaining binding (RPS6KA4 C-terminal kinase domain; binding; 0.1 µM): 84%
CN(C(=O)c1ccccc1)c1cc(N(C)c2ccc3c(c2)CCc2ccc(C(=O)NCCN4CCOCC4)cc2C3=O)ccc1F  remaining binding (RPS6KA4 N-terminal kinase domain; cell-free assay; 1 µM): 59%
CNC(=O)[C@@H]1CC[C@@H](n2c(-c3ccc4cnccc4c3)nc3ccc(C(=O)NCc4cccc(C(N)=O)c4)cc32)C1  remaining binding (RPS6KA4 C-terminal kinase domain; binding; 1 µM): 99%
Cc1c(NC(=O)c2cc(C(N)=O)nc3cc(F)ccc23)c(C(F)(F)F)nn1Cc1ccc(C#N)cc1  remaining binding (RPS6KA4 C-terminal kinase domain; cell-free assay; 1 µM): 85%
COc1cnc(Nc2cccc(S(N)(=O)=O)c2)nc1N1CCN(c2ccccc2)C(=O)C1  remaining binding (RPS6KA4 C-terminal kinase domain; binding; 1 µM): 100%
CN(c1nccc(-c2cnn3ncccc23)n1)C1CC1  remaining binding (RPS6KA4 C-terminal kinase domain; binding; 1 µM): 100%
O=S(=O)(NC1CCC(c2cc(F)ccc2F)(S(=O)(=O)c2ccc(Cl)cc2)CC1)C(F)(F)F (stereo not drawn)  remaining binding (RPS6KA4 N-terminal kinase domain; cell-free assay; 1 µM): 100%
Nc1ncc2c(n1)-c1c([nH]c3ccc(C#CC4CC4)cc13)CCCC2  remaining binding (RPS6KA4 N-terminal kinase domain; binding; 1 µM): 88%
C[C@@H]1CCN(c2nccc(-c3cnn4ncccc34)n2)C1  remaining binding (RPS6KA4 C-terminal kinase domain; binding; 1 µM): 58%
O=C(Nc1c[nH]nc1C(=O)NC1CCNCC1)c1cc(F)cc(F)c1  remaining binding (RPS6KA4 N-terminal kinase domain; binding; 1 µM): 100%
COc1ncc2cc3ccccc3nc2c1C#N  remaining binding (RPS6KA4 N-terminal kinase domain; cell-free assay; 5 µM): 94%
O=C(c1ccc(Nc2ncc(Cl)c(-c3ccc(Cl)s3)n2)cc1)N1CCC(N2CCCC2)CC1  remaining binding (RPS6KA4 C-terminal kinase domain; binding; 1 µM): 18%
Cc1cnn2ncc(-c3ccnc(N(C)C)n3)c2c1  remaining binding (RPS6KA4 N-terminal kinase domain; binding; 1 µM): 97%
O=C(NCc1ncc(C(F)(F)F)cc1Cl)c1ccc2c(c1)C1(CCS(=O)(=O)CC1)[C@@H](C1CC1)N2S(=O)(=O)c1ccc(F)cc1  remaining binding (RPS6KA4 C-terminal kinase domain; cell-free assay; 1 µM): 84%
CN(C)c1nccc(-c2cnc3ncccn23)n1  remaining binding (RPS6KA4 C-terminal kinase domain; binding; 1 µM): 62%
O=C(NCCCN1CCOCC1)c1ccc(Nc2nccc(-c3cc4ccccc4s3)n2)cc1  remaining binding (RPS6KA4 N-terminal kinase domain; binding; 1 µM): 100%
c1cnn2ncc(-c3ccnc(N4CCC45COC5)n3)c2c1  remaining binding (RPS6KA4 N-terminal kinase domain; binding; 1 µM): 91%
c1cncc(-c2cccc(Nc3nccc(NC4CCCCC4)n3)c2)c1  remaining binding (RPS6KA4 N-terminal kinase domain; binding; 10 µM): 78%
F[C@@H]1CCN(c2nccc(-c3cnn4ncccc34)n2)C1  remaining binding (RPS6KA4 C-terminal kinase domain; binding; 1 µM): 92%
COc1cnc(Nc2cccc(S(N)(=O)=O)c2)nc1N1CCN(c2ccccc2)CC1  remaining binding (RPS6KA4 N-terminal kinase domain; binding; 1 µM): 94%
Cc1cnc(Nc2ccc(C(=O)N3CCC(N4CCCC4)CC3)cc2)nc1-c1cc2ccccc2s1  remaining binding (RPS6KA4 C-terminal kinase domain; binding; 1 µM): 3.8%
O=C(Nc1cccnn1)N1CC(C/C=C/c2cncc(Oc3ccc(C(F)(F)F)cn3)n2)C1  remaining binding (RPS6KA4 N-terminal kinase domain; cell-free assay; 1 µM): 100%
O=C(c1ccc(Nc2ncc(Cl)c(-c3cc4ccccc4s3)n2)cc1)N1CCC(N2CCCC2)CC1  remaining binding (RPS6KA4 C-terminal kinase domain; binding; 1 µM): 13%
CN(CCCC(F)(F)F)c1nccc(-c2cnn3ncccc23)n1  remaining binding (RPS6KA4 C-terminal kinase domain; binding; 1 µM): 100%
FC(F)(F)Oc1cccc(-c2cnc3ccc(-c4ccncc4)nn23)c1  remaining binding (RPS6KA4 N-terminal kinase domain; binding; 5 µM): 97%
O=C(O)[C@H]1[C@H](Cn2nnc3ccccc3c2=O)CC[C@@H]1C(=O)c1ccc(OCCC2CCOCC2)cc1  remaining binding (RPS6KA4 N-terminal kinase domain; cell-free assay; 1 µM): 100%
O=C(c1ccc(Nc2nccc(-c3cc4ccccc4s3)n2)cc1)N1CCC(N2CCCC2)CC1  remaining binding (RPS6KA4 C-terminal kinase domain; binding; 1 µM): 14%
O=C(NCC1CCOCC1)c1n[nH]cc1NC(=O)c1c(F)cccc1F  remaining binding (RPS6KA4 N-terminal kinase domain; binding; 1 µM): 95%
O=C(NCCCN1CCOCC1)c1ccc(Nc2ncc(Cl)c(-c3ccc(Cl)s3)n2)cc1  remaining binding (RPS6KA4 C-terminal kinase domain; binding; 1 µM): 26%
C[C@@]1(Cc2ccc(C#N)cc2)C(=O)N(c2cc(Cl)cc(Cl)c2)c2ncc(C(=O)NC3(c4nc(C5CCC5)no4)CC3)n21  remaining binding (RPS6KA4 C-terminal kinase domain; cell-free assay; 1 µM): 100%
CCN1CCN(Cc2ccc(C(=O)Nc3ccc(C)c(Oc4ccc5c(c4)CC(=O)N5)c3)cc2C(F)(F)F)CC1  remaining binding (RPS6KA4 N-terminal kinase domain; binding; 1 µM): 100%
C=CC(=O)N1CCC(C(=O)NCC(=O)N2CCN(c3nc(-c4cnc(N)nc4C(F)F)nc(N4CCOCC4)n3)CC2)CC1  remaining binding (RPS6KA4 C-terminal kinase domain; binding; 1 µM): 100%
COc1ccc2c(c1)O[C@@H](c1ccc(OC)c(OC)c1)C[C@H]2NC(=O)C1(c2ccc3c(c2)OC(F)(F)O3)CC1  remaining binding (RPS6KA4 C-terminal kinase domain; cell-free assay; 1 µM): 81%
